Experimental data from ChEMBL document CHEMBL4400529, “Structure-based drug design, synthesis, In vitro, and In vivo biological evaluation of indole-based biomimetic analogs targeting estrogen receptor-α inhibition” (Eur J Med Chem, 2019).
Active and inactive are the calls of the source. The calls are words filed in the database; no cut-off is given here.

Assays:
Estrogen receptor = target: T1, Estrogen receptor (Homo sapiens, UniProt P03372); assay: Inhibition of estrogen receptor-alpha (unknown origin) by ELISA
T1 sequence (P03372 whole entry): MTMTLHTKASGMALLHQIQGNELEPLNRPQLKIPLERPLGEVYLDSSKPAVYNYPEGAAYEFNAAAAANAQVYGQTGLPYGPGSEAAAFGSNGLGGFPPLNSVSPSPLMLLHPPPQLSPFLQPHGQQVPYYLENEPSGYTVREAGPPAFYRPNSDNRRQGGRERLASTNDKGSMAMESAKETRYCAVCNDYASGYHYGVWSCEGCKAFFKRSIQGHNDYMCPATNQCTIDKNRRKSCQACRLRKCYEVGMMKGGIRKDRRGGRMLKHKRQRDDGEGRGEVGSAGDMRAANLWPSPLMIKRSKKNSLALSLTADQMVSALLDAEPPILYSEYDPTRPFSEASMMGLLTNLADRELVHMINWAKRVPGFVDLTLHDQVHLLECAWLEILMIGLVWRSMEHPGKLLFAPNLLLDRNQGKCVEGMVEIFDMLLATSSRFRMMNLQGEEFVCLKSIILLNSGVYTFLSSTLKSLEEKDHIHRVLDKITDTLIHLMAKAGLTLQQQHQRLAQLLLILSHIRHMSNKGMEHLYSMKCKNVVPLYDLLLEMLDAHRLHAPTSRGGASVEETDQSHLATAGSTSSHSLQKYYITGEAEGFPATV

[1] = Acute toxicity in Swiss albino mouse implanted with mouse EAC cells assessed effect on body weight at 5 to 10 mg/mouse, ip dosed once weekly starting 5 days after inoculation and measured up to 20 days after inoculation; format: organism-based; conditions: in vivo
Method in brief: (§1)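 Female Swiss albino mice were given EAC cells from donor ascitic fluid, diluted in sterile saline to ~12.5 × 10^6/mL, 0.2 mL i.m. into the left thigh. Once-weekly i.p. dosing in 10% Tween 80 began at a palpable ~100 mm3 mass; controls got vehicle. Tumour volume (caliper, L × H² × 0.52) and body weight were taken over 15 days; n=10, mean ± SD, ANOVA/Tukey-Kramer.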

T47D = assay: Antiproliferative activity against human T47D cells after 24 hrs by MTT assay; format: functional, cell-based
Method in brief: (§2)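 Cells from ATCC, subcultured by an earlier reported method, then exposed to 5-fold serial dilutions in triplicate for 24 h. Cells were washed with PBS, given MTT for 2 h, then dissolved in DMSO. Absorbance read at 570 nm.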

[2] = Acute toxicity in Swiss albino mouse assessed induction of mortality at 10 mg/mouse, ip dosed once weekly; format: organism-based; conditions: in vivo
Method in brief: (§3)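 Normal female-strain-unspecified mice got a single i.p. dose of 10 mg/mouse. They were watched for 7 days for short-term acute toxic signs, behavioural changes and mortality.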

Ehrlich [3] = assay: Antitumor activity against mouse EAC cells implanted in Swiss albino mouse assessed as induction of necrosis at 5 mg/mouse, ip dosed once weekly starting 5 days after inoculation by hematoxylin and eosin staining-based assay; format: functional, organism-based
Method in brief: (§4)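 EAC solid tumors in female Swiss albino mice, with weekly i.p. treatment in 10% Tween 80 against vehicle and fulvestrant controls. Tumors were collected on day 15, formalin-fixed, paraffin-embedded and stained with H&E. Necrotic index scored in 10 random fields per section per animal. n=10, one-way ANOVA with Tukey-Kramer.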

Ehrlich [4] = assay: Antitumor activity against mouse EAC cells implanted in Swiss albino mouse assessed as reduction in tumor size at 5 to 10 mg/mouse, ip dosed once weekly starting 5 days after inoculation and measured 9 and 12 days of treatment relative to fulvestrant; format: functional, organism-based
Method in brief: (§5)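 Female Swiss albino mice received EAC cells from donor ascitic fluid (~12.5 × 10^6/mL in sterile saline, 0.2 mL) i.m. into the left thigh. Treatment began at a palpable mass of ~100 mm3, given i.p. once weekly in 10% Tween 80 against vehicle and fulvestrant 5 mg/mouse controls. Caliper tumor volume = L × H² × 0.52. Mean ± SD, n=10, one-way ANOVA with Tukey-Kramer.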

Mus musculus [5] = assay: Decrease in ER-alpha protein expression in tumors of Swiss albino mouse mouse implanted with mouse EAC cells at 5 mg/mouse, ip dosed once weekly starting 5 days after inoculation by immunohistochemical analysis relative to fulvestrant; format: functional; parameters: scale not given: the % may be the effect or the level left
Method in brief: (§6)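 Tumors from the EAC mouse model after 15 days of treatment were stained by avidin-biotin immunoperoxidase using an anti-ER-α monoclonal antibody (1:100 in PBS), detected with DAB and counterstained with Mayer's hematoxylin. A section without primary antibody served as negative control. Percentage of positive cells estimated in 10 random fields per section per animal. Mean ± SD, n=10.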

Ehrlich [6] = assay: Antitumor activity against mouse EAC cells implanted in Swiss albino mouse assessed as viable cell area in deeper parts of tumor mass at 10 mg/mouse, ip dosed once weekly starting 5 days after inoculation by hematoxylin and eosin staining-based assay; format: functional, organism-based; method in brief: as §4
Ehrlich [7] = assay: Antitumor activity against mouse EAC cells implanted in Swiss albino mouse assessed as reduction in tumor volume at 10 mg/mouse, ip starting 5 days after inoculation dosed once weekly and measured on 15 days of treatment relative to fulvestrant; format: functional, organism-based; method in brief: as §5
[8] = Acute toxicity in Swiss albino mouse assessed induction of toxic signs at 10 mg/mouse, ip dosed once weekly; format: organism-based; conditions: in vivo; method in brief: as §3
Mus musculus [9] = assay: Decrease in ER-alpha protein expression in tumors of Swiss albino mouse mouse implanted with mouse EAC cells at 5 mg/mouse, ip dosed once weekly starting 5 days after inoculation by immunohistochemical analysis relative to control; format: functional; parameters: scale not given: the % may be the effect or the level left; method in brief: as §6
[10] = Acute toxicity in Swiss albino mouse assessed induction of behavioural changes at 10 mg/mouse, ip dosed once weekly; format: organism-based; conditions: in vivo; method in brief: as §3
Mus musculus [11] = assay: Decrease in ER-alpha protein expression in tumors of Swiss albino mouse mouse implanted with mouse EAC cells at 10 mg/mouse, ip dosed once weekly starting 5 days after inoculation by immunohistochemical analysis relative to control; format: functional; parameters: scale not given: the % may be the effect or the level left; method in brief: as §6
Mus musculus [12] = assay: Decrease in ER-alpha protein expression in tumors of Swiss albino mouse mouse implanted with mouse EAC cells at 10 mg/mouse, ip dosed once weekly starting 5 days after inoculation by immunohistochemical analysis relative to fulvestrant; format: functional; parameters: scale not given: the % may be the effect or the level left; method in brief: as §6
Ehrlich [13] = assay: Antitumor activity against mouse EAC cells implanted in Swiss albino mouse assessed as focal necrotic areas in deeper parts of tumor mass at 10 mg/mouse, ip dosed once weekly starting 5 days after inoculation by hematoxylin and eosin staining-based assay; format: functional, organism-based; method in brief: as §4
MCF7 = assay: Antiproliferative activity against human MCF7 cells after 24 hrs by MTT assay; format: functional, cell-based; conditions: MCF7, 24 h; method in brief: as §2
Ehrlich [14] = assay: Antitumor activity against mouse EAC cells implanted in Swiss albino mouse assessed as reduction in tumor size at 5 mg/mouse, ip dosed once weekly starting 5 days after inoculation; format: functional, organism-based; method in brief: as §1
Ehrlich [15] = assay: Antitumor activity against mouse EAC cells implanted in Swiss albino mouse assessed as induction of tumor degeneration in outer zone of tumor mass at 10 mg/mouse, ip dosed once weekly starting 5 days after inoculation by hematoxylin and eosin staining-based assay; format: functional, organism-based; method in brief: as §4
Ehrlich [16] = assay: Antitumor activity against mouse EAC cells implanted in Swiss albino mouse assessed as reduction in viable tumor cell area in outer zone of tumor mass at 10 mg/mouse, ip dosed once weekly starting 5 days after inoculation by hematoxylin and eosin staining-based assay; format: functional, organism-based; method in brief: as §4
Ehrlich [17] = assay: Antitumor activity against mouse EAC cells implanted in Swiss albino mouse assessed as increase in necrotic areas in outer zone of tumor mass at 10 mg/mouse, ip dosed once weekly starting 5 days after inoculation by hematoxylin and eosin staining-based assay; format: functional, organism-based; method in brief: as §4
Ehrlich [18] = assay: Antitumor activity against mouse EAC cells implanted in Swiss albino mouse assessed as reduction in tumor volume at 5 mg/mouse, ip dosed once weekly starting 5 days after inoculation and measured on 15 days of treatment relative to fulvestrant; format: functional, organism-based; method in brief: as §5

Structure (SMILES) | IC50 (Estrogen receptor) [µM] | IC50 (T47D) [µM] | IC50 (MCF7) [µM] | further results
O=S(=O)(Nc1ccc2cc[nH]c2c1)c1ccc(F)cc1 | 0.00331 | 33 | 30.9 | Activity [1]: Non-Toxic; Activity [2]: Non-Toxic; Activity (Ehrlich [3]): inactive; Activity (Ehrlich [4]): Active; Activity (Mus musculus [5]): 50%; Activity (Ehrlich [6]): Active; Activity (Ehrlich [7]): Active; Activity [8]: Non-Toxic; Activity (Mus musculus [9]): 58.24%; Activity [10]: Non-Toxic; Activity (Mus musculus [11]): 37.65%; Activity (Mus musculus [12]): 25.35%; Activity (Ehrlich [13]): Active
CC/C(=C(\c1ccccc1)c1ccc(OCCN(C)C)cc1)c1ccccc1 [TAMOXIFEN] | – | 34.4 | 42.4 | –
Cc1ccc(S(=O)(=O)Nc2ccc3cc[nH]c3c2)cc1 | 0.205 | 57.1 | 37.2 | –
O=C(Nc1ccc2cc[nH]c2c1)c1ccc(F)cc1 | 0.0695 | 35.1 | 45.9 | –
C[C@]12CC[C@@H]3c4ccc(O)cc4C[C@@H](CCCCCCCCC[S+]([O-])CCCC(F)(F)C(F)(F)F)[C@H]3[C@@H]1CC[C@@H]2O (some centres undefined) | – | – | – | Activity (Ehrlich [14]): Active
N#Cc1ccc(C(=O)Nc2ccc3cc[nH]c3c2)cc1 | 0.0024 | 35.8 | 33.6 | –
O=C(Nc1ccc2cc[nH]c2c1)c1cccc(C(F)(F)F)c1 | 0.00176 | 28.2 | 30.6 | Activity (Ehrlich [15]): Active; Activity [1]: Non-Toxic; Activity [2]: Non-Toxic; Activity (Ehrlich [4]): Active; Activity (Ehrlich [16]): Active; Activity (Mus musculus [5]): 57.75%; Activity [8]: Non-Toxic; Activity (Mus musculus [9]): 64.71%; Activity [10]: Non-Toxic; Activity (Mus musculus [11]): 35.3%; Activity (Mus musculus [12]): 22.54%; Activity (Ehrlich [17]): Active; Activity (Ehrlich [18]): Active
O=C(Nc1ccc2cc[nH]c2c1)c1ccc(C(F)(F)F)cc1 | 0.00815 | 51.3 | 63.4 | –
O=C(Nc1ccc2cc[nH]c2c1)c1ccc(Br)cc1 | 0.00471 | 63.7 | 38.1 | –
COc1ccc(S(=O)(=O)Nc2ccc3cc[nH]c3c2)cc1 | 0.00753 | 45 | 57.2 | –
O=S(=O)(Nc1ccc2cc[nH]c2c1)c1ccc(Br)cc1 | 0.0227 | 40.1 | 37.8 | –
O=S(=O)(Nc1ccc2cc[nH]c2c1)c1ccc(Cl)cc1 | 0.0444 | 46.2 | 54 | –
